Experimental findings from ChEMBL document CHEMBL4020709, “4-Indolyl-N-hydroxyphenylacrylamides as potent HDAC class I and IIB inhibitors in vitro and in vivo” (Eur J Med Chem, 2017) are described below.

One may read the IC50 as the concentration needed to halve the response being measured. The GI50 is the concentration giving 50% growth inhibition.

Data set [1] is described as follows: Inhibition of HDAC in human HeLa cell nuclear extract using […] as substrate after 30 mins by fluorescence assay. It counts as cell-free. The procedure, abridged: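 HeLa nuclear extract was incubated with fluorometric HDAC substrate in assay buffer at 37°C for 30 min. Lysine developer was then added for a further 30 min at 37°C. Fluorescence was read at ex 355/em 460 nm. Negative controls lacked extract, substrate, or both.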

The subject of data set [2] is PC-3. The experiment in a line: cells. It counts as functional. The settings on record: Homo sapiens, PC-3, 48 h.
The test system of a further data set is A549. The experiment in a line: cells. The note with it: Homo sapiens, A549, 48 h. It counts as functional.
For another data set, the system named is MDA-MB-231. The experiment in a line: cells. It counts as functional. The note with it: Homo sapiens, MDA-MB-231, 48 h.
A further data set has as its system ASPC1. The experiment in a line: cells. It counts as functional. The settings on record: Homo sapiens, ASPC1, 48 h.
A further data set concerns the target Histone deacetylase 2 (Homo sapiens, UniProt Q92769). The experiment in a line: Inhibition of recombinant human full length HDAC2 using Fluor-de-Lys as substrate after 60 mins by spectrofluorimetric analysis.
The target in the next data set is Histone deacetylase 1 (Homo sapiens, UniProt Q13547). The experiment in a line: Inhibition of recombinant human full length HDAC1 using Fluor-de-Lys as substrate after 60 mins by spectrofluorimetric analysis.
Chain of Histone deacetylase 1 (Q13547 whole entry): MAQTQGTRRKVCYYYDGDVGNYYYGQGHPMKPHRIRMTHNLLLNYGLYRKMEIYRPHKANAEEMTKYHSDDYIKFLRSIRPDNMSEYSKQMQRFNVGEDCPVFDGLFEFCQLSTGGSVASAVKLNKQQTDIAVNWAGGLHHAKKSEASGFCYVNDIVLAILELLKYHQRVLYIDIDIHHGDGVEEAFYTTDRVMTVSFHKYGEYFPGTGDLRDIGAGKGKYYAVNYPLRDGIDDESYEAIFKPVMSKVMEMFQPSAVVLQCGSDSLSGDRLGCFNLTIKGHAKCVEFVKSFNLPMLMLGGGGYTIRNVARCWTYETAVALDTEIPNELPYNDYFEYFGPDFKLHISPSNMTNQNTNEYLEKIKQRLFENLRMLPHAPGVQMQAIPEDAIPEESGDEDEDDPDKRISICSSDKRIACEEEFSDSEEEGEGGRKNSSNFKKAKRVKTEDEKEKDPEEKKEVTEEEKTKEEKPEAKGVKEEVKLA
Another data set concerns the target Histone deacetylase 4 (Homo sapiens, UniProt P56524). The experiment in a line: Inhibition of recombinant human full length HDAC4 using Fluor-de-Lys as substrate after 60 mins by spectrofluorimetric analysis.
Data set [3] deals with T1, Protein deacetylase HDAC6 (Homo sapiens, UniProt Q9UBN7).
T1 sequence (Q9UBN7 whole entry): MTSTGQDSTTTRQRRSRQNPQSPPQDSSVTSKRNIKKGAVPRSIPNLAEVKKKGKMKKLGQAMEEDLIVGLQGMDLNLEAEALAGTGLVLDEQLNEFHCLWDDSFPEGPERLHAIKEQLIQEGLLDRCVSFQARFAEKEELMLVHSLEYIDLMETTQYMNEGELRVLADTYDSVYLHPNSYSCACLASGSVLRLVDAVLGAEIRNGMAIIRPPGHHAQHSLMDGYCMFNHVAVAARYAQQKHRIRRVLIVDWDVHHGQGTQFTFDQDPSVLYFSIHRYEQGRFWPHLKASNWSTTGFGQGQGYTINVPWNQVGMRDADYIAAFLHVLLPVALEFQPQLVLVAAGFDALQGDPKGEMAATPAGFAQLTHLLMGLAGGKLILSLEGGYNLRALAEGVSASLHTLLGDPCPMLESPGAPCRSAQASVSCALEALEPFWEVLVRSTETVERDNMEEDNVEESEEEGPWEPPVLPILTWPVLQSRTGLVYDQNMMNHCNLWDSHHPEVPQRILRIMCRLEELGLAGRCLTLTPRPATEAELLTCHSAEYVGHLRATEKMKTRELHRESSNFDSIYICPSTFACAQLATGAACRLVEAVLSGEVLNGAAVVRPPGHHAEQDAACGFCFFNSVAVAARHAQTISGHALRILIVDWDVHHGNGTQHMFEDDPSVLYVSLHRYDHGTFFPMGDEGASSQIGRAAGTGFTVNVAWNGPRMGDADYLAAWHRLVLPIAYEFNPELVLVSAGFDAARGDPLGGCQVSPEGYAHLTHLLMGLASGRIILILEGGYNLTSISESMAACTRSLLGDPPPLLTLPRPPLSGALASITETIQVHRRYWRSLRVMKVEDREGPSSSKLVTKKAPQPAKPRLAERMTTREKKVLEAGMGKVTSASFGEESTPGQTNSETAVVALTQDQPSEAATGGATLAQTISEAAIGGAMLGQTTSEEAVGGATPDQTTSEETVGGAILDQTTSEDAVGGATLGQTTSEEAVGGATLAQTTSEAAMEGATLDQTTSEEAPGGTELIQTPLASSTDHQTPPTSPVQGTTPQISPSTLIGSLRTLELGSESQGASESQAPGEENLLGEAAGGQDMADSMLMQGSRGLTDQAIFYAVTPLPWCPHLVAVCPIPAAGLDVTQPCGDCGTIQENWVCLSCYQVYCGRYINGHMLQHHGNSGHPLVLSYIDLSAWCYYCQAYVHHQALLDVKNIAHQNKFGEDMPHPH
The experiment in a line: Inhibition of recombinant human full length HDAC6 using Fluor-de-Lys as substrate after 60 mins by spectrofluorimetric analysis.

Another data set deals with T2, Histone deacetylase 8 (Homo sapiens, UniProt Q9BY41).
T2 sequence (Q9BY41 whole entry): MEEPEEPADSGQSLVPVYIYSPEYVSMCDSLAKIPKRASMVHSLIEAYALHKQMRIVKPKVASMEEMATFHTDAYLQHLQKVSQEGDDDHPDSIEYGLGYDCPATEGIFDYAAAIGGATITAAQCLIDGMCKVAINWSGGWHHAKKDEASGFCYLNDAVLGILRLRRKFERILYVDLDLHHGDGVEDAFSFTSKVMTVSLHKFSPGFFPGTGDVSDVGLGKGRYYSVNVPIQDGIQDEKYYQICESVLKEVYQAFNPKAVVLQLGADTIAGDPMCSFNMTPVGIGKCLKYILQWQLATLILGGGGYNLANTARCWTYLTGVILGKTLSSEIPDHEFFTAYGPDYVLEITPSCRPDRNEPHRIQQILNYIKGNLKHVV
The experiment in a line: Inhibition of recombinant human full length HDAC8 using Fluor-de-Lys as substrate after 60 mins by spectrofluorimetric analysis.

In data set [4] the test system is PC-3. The experiment in a line: Antitumor activity against human PC3 cells xenografted in nude mouse assessed as reduction in tumor volume administered ip every other day for 18 days measured twice weekly. It counts as functional, organism-based. The procedure, abridged: (§1)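 Male nude mice were implanted s.c. in the flank with PC3 cells (1 × 10^7 per mouse) mixed with Matrigel. Dosing began at a tumor size of about 100 mm³ and was given i.p. every other day for 18 days. Tumors were measured by caliper twice weekly, and volume was calculated as length × width²/2. %TGI was derived from mean tumor volume against the vehicle group, compared by one-way ANOVA.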

The test system of data set [5] is PC-3. The experiment in a line: Antitumor activity against human PC3 cells xenografted in nude mouse assessed as tumor growth inhibition at 20 mg/kg, ip administered every other day for 18 days measured twice weekly. It counts as functional. The note with it: PC-3, ip, 432 h, read-out: TGI. The gist of the method: as §1
A general note: In xenograft studies the graft and the host belong to different species.

The subject of data set [6] is PC-3. The experiment in a line: Antitumor activity against human PC3 cells xenografted in nude mouse assessed as tumor growth inhibition at 40 mg/kg, ip administered every other day for 18 days measured twice weekly. It counts as functional. The settings on record: PC-3, ip, 432 h, read-out: TGI. The procedure, abridged: as §1
The subject of data set [7] is Mus musculus. The experiment in a line: Toxicity in nude mouse xenografted with human PC3 cells assessed as weight loss at 20 to 40 mg/kg, ip administered every other day for 18 days. It counts as organism-based. The note with it: in vivo, 432 h. The procedure, abridged:
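Male nude mice carried s.c. PC3 flank xenografts (1 × 10^7 cells with Matrigel). They received i.p. vehicle, 20 mg/kg or 40 mg/kg every other day for 18 days, and body weight (g) was tracked over the study.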

The subject of data set [8] is Mus musculus. The experiment in a line: In-vivo inhibition of HDAC in ip dosed nude mouse xenografted with human PC3 cells assessed as upregulation of acetyl-histone 3 expression by hematoxylin/eosin staining based immunohistochemical analysis. It counts as functional, organism-based. The gist of the method:
(§2)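 PC3 xenograft tumors were formalin-fixed and paraffin-embedded, then sectioned. Sections were deparaffinized and rehydrated, and endogenous peroxidase was quenched with 3% H2O2. Antigen retrieval used pH 9 buffer at 80°C overnight, followed by blocking with fat-free milk. Primary antibody (acetyl-histone H3, HDAC1 or HDAC2) was applied at 4°C overnight, then secondary antibody, then Mayer's hematoxylin counterstain. Separate sections received H&E staining.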

The subject of data set [9] is Mus musculus. The experiment in a line: Downregulation of HDAC2 expression in nude mouse xenografted with human PC3 cells at 40 mg/kg, ip administered every other day for 18 days measured twice weekly by hematoxylin/eosin staining based immunohistochemical analysis. It counts as functional, organism-based. The procedure, abridged:
as §2

In data set [10] the test system is Mus musculus. The experiment in a line: Effect on HDAC1 expression in nude mouse xenografted with human PC3 cells at 20 and 40 mg/kg, ip administered every other day for 18 days measured twice weekly by hematoxylin/eosin staining based immunohistochemical analysis. It counts as functional, organism-based. The gist of the method: as §2
Data set [11] is filed under the species Homo sapiens. The settings on record: at 1 µM.
For data set [12], the species on record is Homo sapiens. The note with it: at 1 µM. The source holds these as a separate data set.

Calls of active or inactive are those of the source. The rule behind the calls is not given here.

Chain of Histone deacetylase 4 (P56524 whole entry): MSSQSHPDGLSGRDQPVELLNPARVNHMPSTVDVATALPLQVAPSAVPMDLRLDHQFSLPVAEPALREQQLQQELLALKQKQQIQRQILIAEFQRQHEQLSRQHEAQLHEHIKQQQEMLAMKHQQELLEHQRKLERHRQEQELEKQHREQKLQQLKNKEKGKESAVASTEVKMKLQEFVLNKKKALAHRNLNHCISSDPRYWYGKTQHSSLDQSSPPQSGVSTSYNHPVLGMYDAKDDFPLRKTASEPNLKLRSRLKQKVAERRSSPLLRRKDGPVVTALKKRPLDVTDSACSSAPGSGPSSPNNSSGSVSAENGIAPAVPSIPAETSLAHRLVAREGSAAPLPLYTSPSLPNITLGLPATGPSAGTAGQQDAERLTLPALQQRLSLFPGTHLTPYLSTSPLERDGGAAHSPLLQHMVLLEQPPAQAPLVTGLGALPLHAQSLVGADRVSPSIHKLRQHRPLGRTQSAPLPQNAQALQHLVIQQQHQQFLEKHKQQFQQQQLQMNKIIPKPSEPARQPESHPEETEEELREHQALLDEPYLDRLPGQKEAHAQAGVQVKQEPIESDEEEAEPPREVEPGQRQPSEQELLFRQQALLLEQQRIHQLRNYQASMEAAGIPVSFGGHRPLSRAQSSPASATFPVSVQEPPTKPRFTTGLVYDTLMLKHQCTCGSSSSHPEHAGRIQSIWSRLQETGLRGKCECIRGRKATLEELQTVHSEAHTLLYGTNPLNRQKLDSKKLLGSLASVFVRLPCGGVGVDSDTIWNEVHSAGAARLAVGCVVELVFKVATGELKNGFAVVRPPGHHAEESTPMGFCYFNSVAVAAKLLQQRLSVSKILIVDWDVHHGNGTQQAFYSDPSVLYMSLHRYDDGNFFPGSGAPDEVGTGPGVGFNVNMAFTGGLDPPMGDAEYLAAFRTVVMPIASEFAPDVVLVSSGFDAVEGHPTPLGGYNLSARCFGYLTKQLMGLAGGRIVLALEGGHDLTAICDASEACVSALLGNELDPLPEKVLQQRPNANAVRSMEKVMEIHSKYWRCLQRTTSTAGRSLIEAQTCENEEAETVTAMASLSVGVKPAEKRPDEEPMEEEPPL
Chain of Histone deacetylase 2 (Q92769 whole entry): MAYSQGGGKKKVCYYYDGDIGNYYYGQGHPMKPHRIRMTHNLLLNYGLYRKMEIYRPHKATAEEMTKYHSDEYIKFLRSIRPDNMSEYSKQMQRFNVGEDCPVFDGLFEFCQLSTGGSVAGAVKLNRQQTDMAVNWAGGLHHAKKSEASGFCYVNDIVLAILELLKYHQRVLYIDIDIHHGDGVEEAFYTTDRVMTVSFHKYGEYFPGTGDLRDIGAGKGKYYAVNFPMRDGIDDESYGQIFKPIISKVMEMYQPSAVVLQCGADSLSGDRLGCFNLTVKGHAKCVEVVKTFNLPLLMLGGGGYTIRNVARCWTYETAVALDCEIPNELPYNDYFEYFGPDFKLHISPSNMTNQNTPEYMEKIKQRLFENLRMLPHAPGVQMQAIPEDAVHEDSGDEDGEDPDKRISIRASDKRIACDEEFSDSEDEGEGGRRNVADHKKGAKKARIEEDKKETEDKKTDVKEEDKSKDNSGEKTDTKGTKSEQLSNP

`O=C(/C=C/c1cccc(S(=O)(=O)NCCc2ccc3[nH]ccc3c2)c1)NO`: half-maximal inhibition in [1] (IC50) required 52.2 nM. Moreover, the concentration for 50% growth inhibition (GI50) is 330 nM in the data set with PC-3 [2], 820 nM in the data set with A549, 2470 nM in the data set on MDA-MB-231 and 2780 nM in the data set with ASPC1.
Take `O=C(/C=C/c1ccc(S(=O)(=O)NCc2cccc3[nH]ccc23)cc1)NO`: it took 7.17 nM to reach half-maximal inhibition in data set [1] (IC50). In addition, the GI50 in the data set on PC-3 [2] came to 860 nM; in the data set with A549, 1650 nM; with MDA-MB-231 it was 3550 nM; with ASPC1, 4560 nM.
Taken in the same sequence, the figures for `Nc1ccccc1NC(=O)c1ccc(CNC(=O)OCc2cccnc2)cc1` [ENTINOSTAT] were greater than 1000 nM, 430 nM, 5760 nM, 1410 nM and 6900 nM.
`O=C(CCCCCCC(=O)Nc1ccccc1)NO` [VORINOSTAT] registered an IC50 in data set [1] of 131 nM.
With `O=C(/C=C/c1ccc(S(=O)(=O)NCCc2ccc3[nH]ccc3c2)cc1)NO`, the midpoint of inhibition in [1], the IC50, lay at 76.1 nM. For the same compound, the GI50 with PC-3 [2] came to 310 nM; with A549, 600 nM; with MDA-MB-231 it was 9910 nM; in the data set with ASPC1, 3970 nM.
The corresponding values for `O=C(/C=C/c1cccc(S(=O)(=O)NCCc2cccc3[nH]ccc23)c1)NO` are 30.4 nM, 310 nM, 870 nM, 2060 nM and 3850 nM.
For the compound `Cn1ccc2c(CCNS(=O)(=O)c3ccc(/C=C/C(=O)NO)cc3)cccc21`, the half-inhibitory concentration (IC50) on Histone deacetylase 2 was 0.53 nM; in data set [1] it was 14.3 nM; at Histone deacetylase 1 it was 1.34 nM; on Histone deacetylase 4 it was greater than 100 nM; in data set [3], 6.8 nM; on Histone deacetylase 8 it was greater than 100 nM. Besides, the GI50 was 150 nM in the data set with PC-3 [2], 250 nM in the data set with A549, 80 nM in the data set on MDA-MB-231 and 160 nM with ASPC1.
In turn, `COc1ccc(S(=O)(=O)n2ccc3c(CCNS(=O)(=O)c4ccc(/C=C/C(=O)NO)cc4)cccc32)cc1` yielded an IC50 in [1] of 60 nM. In addition, the GI50 in the data set on PC-3 [2] is 2880 nM; with A549, 4350 nM; in the data set on MDA-MB-231, 5850 nM; in the data set with ASPC1, 12500 nM.
Turning to `O=C(/C=C/c1ccc(S(=O)(=O)NCCc2cccc3[nH]ccc23)cc1)NO`, the IC50 is 0.9 nM on Histone deacetylase 2; 8.56 nM in data set [1]; 1.28 nM at Histone deacetylase 1; greater than 100 nM at Histone deacetylase 4; 8.32 nM in data set [3]; greater than 100 nM at Histone deacetylase 8. The GI50 was found to be 140 nM with PC-3 [2], 250 nM in the data set on A549, 320 nM with MDA-MB-231 and 240 nM in the data set with ASPC1. Moreover, the Activity entry with PC-3 [4] is “Dose-dependent effect”; in the data set with Mus musculus [7] it was “Non-Toxic”; with Mus musculus [8], “Dose-dependent effect”. Besides, the inhibition in vivo at 20 mg/kg with PC-3 [5] turned out to be 51.6%. Besides, the inhibition in vivo at 40 mg/kg in the data set on PC-3 [6] was 62.2%. The result in the data set on Mus musculus [9] was Active. Moreover, the result in the data set with Mus musculus [10] was inactive. For the same compound, the inhibition result in the data set filed under Homo sapiens [11] and in the data set filed under Homo sapiens [12] was “Active” throughout.
For `O=C(/C=C/c1ccc(S(=O)(=O)Nc2cccc3[nH]ccc23)cc1)NO`, the half-inhibitory concentration (IC50) in data set [1] is greater than 1000 nM. The concentration for 50% growth inhibition (GI50) in the data set with PC-3 [2] is 3490 nM; in the data set with A549, greater than 10000 nM; with MDA-MB-231 it was greater than 10000 nM; with ASPC1 it was greater than 10000 nM.
`O=C(/C=C/c1cccc(S(=O)(=O)Nc2ccccc2)c1)NO` [BELINOSTAT]: the half-maximal inhibitory concentration (IC50) in data set [1] was 81 nM; at Histone deacetylase 4, greater than 1000 nM. In addition, the GI50 amounted to 310 nM in the data set on PC-3 [2], 230 nM in the data set with A549, 280 nM in the data set with MDA-MB-231 and 650 nM in the data set on ASPC1.
